Assay [1] concerns Canis familiaris. The assay can be described thus: Intravenous gastric antisecretory activity against histamine-stimulated Heidenhain Pouch (HP) dogs at 1 ug/kg. In kind it is functional. The settings on record: Canis lupus familiaris, Stomach. The essentials: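 Conscious, 18-h-fasted Heidenhain pouch dogs in Pavlov stands, iv 0.15 M NaCl infusion, used at most weekly. Histamine 1.0 mg/h was infused after a 15–30-min basal period. At steady state (about 1 h), a single iv bolus was given in ethanol stock diluted with isoosmotic pH 7.4 phosphate buffer (≤20% ethanol). Acid was titrated to pH 7.0 over 15-min collections; percent inhibition was taken from maximum inhibition of total acid output.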

The species entered for assay [2] is Canis familiaris. In words: Oral gastric antisecretory effect in histamine-stimulated Heidenhain Pouch (HP) dogs. In kind it is functional. The following applies: Canis lupus familiaris, Stomach, in the assay text read “gastric fistula (GF)” for “Heidenhain Pouch (HP)”. The procedure, abridged: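 Conscious gastric fistula dogs, 4–12 per dose, three doses. After a 30-min basal period, drug was given intragastrically via dosing plug and the cannula closed for 30 min. Histamine was then infused at 15 μg/kg per h, with 30-min collections for 4 h. Acid was titrated to pH 7.0. ED50 is the dose giving 50% inhibition of 4-h total acid output. Relative potency and 95% limits came from bioassay analysis.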

The species named for assay [3] is Canis familiaris. In words: Relative gastric antisecretory effect in histamine-stimulated gastric fistula (GF) dogs. The settings on record: Canis lupus familiaris, Stomach.
The nature of assay [4]: Ratio of ED50 value of diarrheal effect to that of ED50 value of antisecretory effect. In kind it is functional. The essentials:
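Ratio of rat oral diarrheal ED50 at 8 h to intragastric antisecretory ED50 in histamine-stimulated gastric fistula dogs (4-h total acid output).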

The species entered for another assay is Rattus norvegicus. The assay can be described thus: Effect determining the diarrheagenic activity in rats. The format is functional. The procedure, abridged: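 Adult male Charles River rats (210–230 g), housed singly and fasted 24 h, n = 6–12. Logarithmically graded oral doses were given. Diarrhea was scored all-or-none hourly to 8 h. ED50 and approximate asymptotic 95% confidence limits came from a maximum-likelihood logistic dose–response fit.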

Take `CCCCC(C)(O)C/C=C/[C@H]1[C@H](O)CC(=O)[C@@H]1CC/C=C/C=C/C(=O)OC` (stereo not given in full): in the assay with Canis familiaris [1], the inhibition in vivo (as a rule, the percentage by which the read-out fell short of the control) at 0.001 mg/kg came out at 53%.
For `CCCCC(C)(O)C/C=C/[C@H]1[C@H](O)CC(=O)[C@@H]1C/C=C\C=C\CC(=O)OC` (stereo not given in full), the ED50 (in general, the midpoint of the dose-response relation) in the assay filed under Canis familiaris [2] amounted to 0.08 µg/kg; in the assay filed under Rattus norvegicus, 570 µg/kg. Besides, at 0.001 mg/kg the inhibition in vivo in the assay with Canis familiaris [1] was 83%. Further, the Relative potency in the assay filed under Canis familiaris [3] was found to be 0.31. The Ratio in assay [4] stood at 7120.
With `CCCCC(C)(O)C/C=C/[C@H]1[C@H](O)CC(=O)[C@@H]1CC/C=C\CCC(=O)OC` (stereo not given in full) [ENISOPROST], the 50% effective dose (ED50) in the assay listed under Canis familiaris [2] was 0.05 µg/kg; in the assay filed under Rattus norvegicus it was 62 µg/kg. This compound also gave an inhibition in vivo at 0.001 mg/kg in the assay with Canis familiaris [1] of 92%. Besides, in the assay filed under Canis familiaris [3], the Relative potency was determined as 1. Further, the Ratio in assay [4] worked out at 1240.
In the case of `CCCCC(C)(O)C/C=C/[C@H]1[C@H](O)CC(=O)[C@@H]1C/C=C/C=C/CC(=O)OC` (stereo not given in full), in the assay on Canis familiaris [1], at 0.001 mg/kg the inhibition in vivo was 21%.
On to `CCCCC(C)(O)C/C=C/[C@H]1[C@H](O)CC(=O)[C@@H]1CCCCCCC(=O)OC` (stereo not given in full) [MISOPROSTOL], for which, in the assay filed under Canis familiaris [2], it took a dose of 0.28 µg/kg to reach the 50% effect level (ED50). In the assay on Canis familiaris [1], this compound displayed an inhibition in vivo at 0.001 mg/kg of 79%. Further, in the assay filed under Canis familiaris [3], the Relative potency was 0.08. Further, the Ratio in assay [4] is 1310.
Turning to `CCCCC(C)(O)C/C=C/[C@H]1[C@H](O)CC(=O)[C@@H]1C/C=C/C/C=C/C(=O)OC` (stereo not given in full), at 0.001 mg/kg the inhibition in vivo in the assay on Canis familiaris [1] was 68%.
On to `CCCCC(C)(O)C/C=C/[C@H]1[C@H](O)CC(=O)[C@@H]1C/C=C/C=C\CC(=O)OC` (stereo not given in full), for which, in the assay with Canis familiaris [1], the inhibition in vivo at 0.001 mg/kg is 96%.
In turn, `CCCCC(C)(O)C/C=C/[C@H]1[C@H](O)CC(=O)[C@@H]1CC/C=C\C=C\C(=O)OC` (stereo not given in full) gave an inhibition in vivo at 0.001 mg/kg with Canis familiaris [1] of 41%.
For the compound `CCCCC(C)(O)C/C=C/[C@H]1[C@H](O)CC(=O)[C@@H]1C/C=C\C/C=C/C(=O)OC` (stereo not given in full), in the assay on Canis familiaris [1], the inhibition in vivo at 0.001 mg/kg was determined as 0%.

The values are drawn from ChEMBL document CHEMBL1123305, “Synthesis and gastric antisecretory properties of alpha chain diene derivatives of misoprostol” (1986).
